The structures appear in SMILES notation.

The record followed here is ChEMBL document CHEMBL1123408, “Influence of alkyl-chain fluorination on the action of mammary tumor inhibiting 2,3-bis(hydroxyphenyl)butanes and 2,3-bis(hydroxyphenyl)but-2-enes” (1986).

The target of assay [1] is T1, Estrogen receptor (Mus musculus) (UniProt O08537+P19785). Description: (§1) Uterotrophic effect in mice at 0.1 ug dose. The conditions noted are these: Uterus. Also noted: unit not given here. Type of assay: functional, tissue-based. In short, it runs like this: (§2)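 Immature female NMRI mice, 20 days old, 10 per group, given daily sc injections of 0.1 mL olive oil solution for 3 days. Uteri removed 24 h after the last dose, fixed in Bouin's solution, washed, dried and weighed. Antiestrogenic testing measured inhibition of estrone-stimulated uterine growth.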

Assay [2] has as its target T1, Estrogen receptor (Mus musculus). Description: (§3) Uterotrophic effect in mice at 10 ug dose. Type of assay: functional, tissue-based. Also noted: unit not given here. To be noted: Uterus. The method, boiled down: as §2
The species entered for assay [3] is Mus musculus. The assay is described as follows: Relative average tumor wet weight in treated compared to untreated mice at 1.33 mg dose. Type of assay: functional. The method, boiled down: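 MXT mammary tumor pieces of 1-2 mm³ from syngeneic donors were implanted sc by trocar into female BD2F₁ mice aged 8-10 weeks (20.0 ± 1.7 g), groups of 10. From the next day, compound in olive oil was given sc three times weekly for 6 weeks. Tumor wet weight was measured at the end and expressed as % T/C.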

For assay [4], the target named is T1, Estrogen receptor (Mus musculus). The assay is described as follows: (§4) Uterotrophic effect in mice at 0 ug dose. Type of assay: functional, tissue-based. On the set-up: unit not given here. To be noted: Uterus. In short, it runs like this:
as §2

The species named for assay [5] is Mus musculus. Description: Relative average tumor wet weight in treated compared to untreated mice at 4 mg dose. Type of assay: functional. In short, it runs like this: (§5)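 Syngeneic female BD2F1 mice (8–10 weeks) received sc trocar implants of 1–2-mm³ MXT tumor pieces, 10 per group. Treatment began the next day: sc doses in olive oil (solution or suspension), three times weekly for 6 weeks. Tamoxifen-treated control group included. Tumor wet weight measured at sacrifice; expressed as % T/C versus untreated controls.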

The target in assay [6] is T1, Estrogen receptor (Mus musculus). The assay is described as follows: Uterotrophic effect in BD2F mice bearing transplantable hormone dependent MXT at 4 mg dose. Type of assay: functional, tissue-based. To be noted: Uterus. The method, boiled down:
(§6)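 MXT-bearing female BD2F1 mice (10 per group) dosed sc in olive oil three times weekly for 6 weeks from the day after tumor transplantation. Uteri excised at sacrifice and dry weight determined; values given as mean ± SD.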

The species named for assay [7] is Mus musculus. Description: Relative average tumor wet weight in treated compared to untreated mice at 8 mg dose. The class given is functional. In short, it runs like this:
as §5

The target of assay [8] is T1, Estrogen receptor (Mus musculus). The assay is described as follows: Uterotrophic effect in BD2F mice bearing transplantable hormone dependent MXT at 1.33 mg dose. Type of assay: functional, tissue-based. The conditions noted are these: Uterus. The method, boiled down: as §6
Assay [9] has the same target. The assay is described as follows: (§7) Uterotrophic effect in mice at 1 ug dose. Type of assay: functional, tissue-based. Also noted: unit not given here. The conditions noted are these: Uterus. The method, boiled down:
as §2

Assay [10] has the same target. Description: Uterotrophic effect in BD2F mice bearing transplantable hormone dependent MXT at 8 mg dose. To be noted: Uterus. Type of assay: functional, tissue-based. The method, boiled down: as §6
The target is the same in assay [11]. The assay is described as follows: Anti-uterotrophic effect in mice at 25 ug dose. Type of assay: functional. In short, it runs like this: (§8)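 Immature female NMRI mice, 20 days old (14.5 ± 1.2 g), randomized into groups of 10. Each received a daily sc injection of compound in 0.1 mL olive oil for 3 days, given together with estrone. Uteri were taken 24 h after the last injection, fixed in Bouin's solution, washed, dried and weighed. The read-out was inhibition of estrone-stimulated uterine growth.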

Assay [12] has as its system Rattus norvegicus. The assay is described as follows: Percent progression in DMBA-Induced Hormone-Dependent Mammary Carcinoma in rats at 2 mg/kg dose. Type of assay: functional.
Assay [13] relates to Rattus norvegicus. Description: Percent unchanged tumors in DMBA-Induced Hormone-Dependent Mammary Carcinoma in rats at 5 mg/kg dose. Type of assay: functional.
Assay [14] has as its target T1, Estrogen receptor (Mus musculus). Description: Anti-uterotrophic effect in mice at 100 ug dose. The class given is functional. In short, it runs like this: as §8
For assay [15], the system named is Rattus norvegicus. Description: Percent unchanged tumors in DMBA-Induced Hormone-Dependent Mammary Carcinoma in rats at 2 mg/kg dose. The class given is functional.
Assay [16] concerns the target T1, Estrogen receptor (Mus musculus). The assay is described as follows: Anti-uterotrophic effect in mice at 1 ug dose. Type of assay: functional. In short, it runs like this: as §8
The test system of assay [17] is Rattus norvegicus. The assay is described as follows: Percent partial remission in DMBA-Induced Hormone-Dependent Mammary Carcinoma in rats at 5 mg/kg dose. The class given is functional.
Assay [18] has as its system Rattus norvegicus. Description: Percent complete remission in DMBA-Induced Hormone-Dependent Mammary Carcinoma in rats at 5 mg/kg dose. The class given is functional.
The test system of assay [19] is Rattus norvegicus. The assay is described as follows: Percent partial remission in DMBA-Induced Hormone-Dependent Mammary Carcinoma in rats at 2 mg/kg dose. The class given is functional.
The test system of assay [20] is Rattus norvegicus. The assay is described as follows: Percent change in body weight in DMBA-Induced Hormone-Dependent Mammary Carcinoma rats at 5 mg/kg dose. The class given is functional.
For assay [21], the target named is T1, Estrogen receptor (Mus musculus). The assay is described as §7. The class given is functional, tissue-based. The conditions noted are these: Uterus. The method, boiled down: as §2
For assay [22] the target is unchanged. Described as §3. Type of assay: functional, tissue-based. The conditions noted are these: Uterus. In short, it runs like this: as §2
The test system of assay [23] is Rattus norvegicus. The assay is described as follows: Final tumor number in DMBA-Induced Hormone-Dependent Mammary Carcinoma in rats at 5 mg/kg dose. Type of assay: functional.
Assay [24] relates to Rattus norvegicus. The assay is described as follows: Percent complete remission in DMBA-Induced Hormone-Dependent Mammary Carcinoma in rats at 2 mg/kg dose. The class given is functional.
Assay [25] has as its target T1, Estrogen receptor (Mus musculus). The assay is described as follows: Uterotrophic effect in BD2F mice bearing transplantable hormone dependent MXT at 20 mg dose. Type of assay: functional, tissue-based. To be noted: Uterus. The method, boiled down: as §6
Assay [26] shares this target. The assay is described as follows: Anti-uterotrophic effect in mice at 10 ug dose. The class given is functional. In short, it runs like this: as §8
For assay [27], the system named is Rattus norvegicus. Description: Percent change in total tumor area in DMBA-Induced Hormone-Dependent Mammary Carcinoma rats at 2 mg/kg dose. The class given is functional.
The test system of assay [28] is Rattus norvegicus. Description: Initial tumor number in DMBA-Induced Hormone-Dependent Mammary Carcinoma in rats at 5 mg/kg dose. Type of assay: functional.
For assay [29], the target named is T1, Estrogen receptor (Mus musculus). The assay is described as §1. Type of assay: functional, tissue-based. The conditions noted are these: Uterus. In short, it runs like this:
as §2

The test system of assay [30] is Rattus norvegicus. The assay is described as follows: Percent change in body weight in DMBA-Induced Hormone-Dependent Mammary Carcinoma rats at 2 mg/kg dose. The class given is functional.
Assay [31] deals with T1, Estrogen receptor (Mus musculus). Description: Uterotrophic effect in mice at 1000 ug dose. The class given is functional, tissue-based. The conditions noted are these: Uterus. On the set-up: unit not given here. The method, boiled down: as §2
Assay [32] shares this target. Description: Uterotrophic effect in mice at 25 ug dose. On the set-up: unit not given here. Type of assay: functional, tissue-based. To be noted: Uterus. In short, it runs like this:
as §2

The subject of assay [33] is Rattus norvegicus. Description: Final tumor number in DMBA-Induced Hormone-Dependent Mammary Carcinoma in rats at 2 mg/kg dose. Type of assay: functional.
The species named for assay [34] is Mus musculus. The assay is described as follows: Relative average tumor wet weight in treated compared to untreated mice at 20 mg dose. The class given is functional. In short, it runs like this: as §5
Assay [35] has as its system Rattus norvegicus. The assay is described as follows: Initial in tumor number in DMBA-Induced Hormone-Dependent Mammary Carcinoma in rats at 2 mg/kg dose. The class given is functional.
In assay [36] the test system is Rattus norvegicus. The assay is described as follows: Percent progression in DMBA-Induced Hormone-Dependent Mammary Carcinoma model in rats at 5 mg/kg dose. Type of assay: functional.
Assay [37] deals with T1, Estrogen receptor (Mus musculus). The assay is described as follows: (§9) Uterotrophic effect in mice at 100 ug dose. The conditions noted are these: Uterus. Type of assay: functional, tissue-based. The method, boiled down:
as §2

Assay [38] shares this target. The description is as §4. The class given is functional, tissue-based. Also noted: unit not given here. To be noted: Uterus. In short, it runs like this:
as §2
This is another data set of the same source.

The target is the same in assay [39]. The assay is described as §9. The class given is functional, tissue-based. The conditions noted are these: Uterus. Also noted: unit not given here. In short, it runs like this:
as §2

For assay [40], the system named is Rattus norvegicus. Description: Percent change in total tumor area in DMBA-Induced Hormone-Dependent Mammary Carcinoma rats at 5 mg/kg dose. Type of assay: functional.

T1 sequence (O08537 whole entry, looked up): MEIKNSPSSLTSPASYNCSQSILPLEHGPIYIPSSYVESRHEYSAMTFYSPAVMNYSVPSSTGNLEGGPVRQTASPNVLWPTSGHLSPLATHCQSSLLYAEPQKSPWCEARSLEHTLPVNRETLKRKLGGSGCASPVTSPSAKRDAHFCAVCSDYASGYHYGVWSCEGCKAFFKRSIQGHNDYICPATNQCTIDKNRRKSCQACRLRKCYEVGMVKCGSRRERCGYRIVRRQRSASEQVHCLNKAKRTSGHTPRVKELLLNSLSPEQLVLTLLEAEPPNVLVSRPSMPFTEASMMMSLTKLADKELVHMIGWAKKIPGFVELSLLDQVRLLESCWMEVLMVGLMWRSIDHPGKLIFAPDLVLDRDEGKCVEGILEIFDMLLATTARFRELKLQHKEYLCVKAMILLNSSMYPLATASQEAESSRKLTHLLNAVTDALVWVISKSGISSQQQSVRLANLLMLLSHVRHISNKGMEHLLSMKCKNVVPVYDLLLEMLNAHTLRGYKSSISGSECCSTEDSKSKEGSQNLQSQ
T1 sequence (P19785 whole entry, looked up): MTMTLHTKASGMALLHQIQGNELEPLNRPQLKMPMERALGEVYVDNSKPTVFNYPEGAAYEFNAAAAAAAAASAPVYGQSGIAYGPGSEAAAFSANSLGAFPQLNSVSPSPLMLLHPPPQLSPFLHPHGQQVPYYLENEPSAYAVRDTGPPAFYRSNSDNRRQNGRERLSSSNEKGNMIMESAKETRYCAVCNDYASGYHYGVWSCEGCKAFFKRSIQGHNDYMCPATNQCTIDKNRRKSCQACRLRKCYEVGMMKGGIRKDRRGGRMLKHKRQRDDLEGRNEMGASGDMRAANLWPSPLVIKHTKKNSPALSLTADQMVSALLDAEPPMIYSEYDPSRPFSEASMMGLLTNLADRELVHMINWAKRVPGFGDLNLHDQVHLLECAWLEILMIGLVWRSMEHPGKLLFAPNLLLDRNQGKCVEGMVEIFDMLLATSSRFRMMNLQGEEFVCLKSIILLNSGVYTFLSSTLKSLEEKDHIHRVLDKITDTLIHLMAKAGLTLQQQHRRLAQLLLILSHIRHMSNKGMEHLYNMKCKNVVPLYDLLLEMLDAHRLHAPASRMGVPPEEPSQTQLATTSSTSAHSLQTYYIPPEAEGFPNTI

As for `Oc1ccc(/C(=C(/c2ccc(O)cc2)C(F)(F)F)C(F)(F)F)cc1`, the Effect stood at 56.4 in [1]; 38.2 in [2]; 13.7 in assay [4]; 179 in [6]; 182 in assay [8]; 52.6 in assay [9]. In assay [10], this compound returned an Effect of 169. For the same compound, the TC in the assay listed under Mus musculus [3] is 10.4%; in the assay listed under Mus musculus [5], 5.5%; in the assay filed under Mus musculus [7] it was 5.2%.

Consider `Oc1cccc([C@H]([C@H](c2cccc(O)c2)C(F)(F)F)C(F)(F)F)c1`, for which the inhibition in [11] turned out to be 45.5%; in [14], 18%; in assay [16], 36.6%; in assay [26], 34.5%. In addition, the Effect is 10.1 in assay [1]; 19.8 in assay [2]; 10.8 in assay [4]; 31.4 in assay [21]; 32 in assay [22]; 90.1 in assay [25]. Besides, the Effect in assay [29] was determined as 10.1; in assay [31], 36; in assay [6], 84; in assay [32], 28.8; in assay [37], 36.7; in assay [38] it was 13.3. The Effect in assay [9] came to 15.4; in assay [39], 34.8. The Tumors was 47% in the assay with Rattus norvegicus [12]; 29% with Rattus norvegicus [13]; 28% in the assay on Rattus norvegicus [15]; 12% in the assay with Rattus norvegicus [17]; 21% in the assay with Rattus norvegicus [18]; 10% with Rattus norvegicus [19]. This compound had a Tumors with Rattus norvegicus [24] of 15%. For the same compound, the Change in weight with Rattus norvegicus [20] was -0.4%; with Rattus norvegicus [30], -1.1%; with Rattus norvegicus [36], 38%. Moreover, the No. of tumors with Rattus norvegicus [23] is given as 11; in the assay with Rattus norvegicus [28], 23; with Rattus norvegicus [33], 19; in the assay on Rattus norvegicus [35] it was 21. Further, the “Change in tumor area %” value in the assay with Rattus norvegicus [27] is listed as 165%; with Rattus norvegicus [40], 166%. Moreover, the TC was found to be 23.9% in the assay filed under Mus musculus [5] and 10.9% in the assay filed under Mus musculus [34].

Usually inhibition stands for the percentage by which the read-out fell short of the control.
